According to ChEMBL document CHEMBL1155099, “Natural products in parallel synthesis: triazole libraries of nonactic acid” (2008):
Calls of active or inactive are those of the source.

How the values were obtained:
Format in all cases: functional, organism-based
[1] = system: Pseudomonas aeruginosa; test: Antibacterial activity against Pseudomonas aeruginosa at 1 mM by almar blue dye reduction assay
In short: (§1)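 Single-point primary screen at 1 mM using Alamar Blue dye reduction as the growth read-out.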

[2] = system: Staphylococcus aureus; test: Antibacterial activity against Staphylococcus aureus at 1 mM by almar blue dye reduction assay; in short: as §1
[3] = system: Escherichia coli; test: Antibacterial activity against Escherichia coli at 1 mM by almar blue dye reduction assay; in short: as §1
[4] = system: Cryptococcus neoformans; test: Antifungal activity against Cryptococcus neoformans at 1 mM by almar blue dye reduction assay; in short: as §1
[5] = system: Bacillus subtilis; test: Antibacterial activity against Bacillus subtilis at 1 mM by almar blue dye reduction assay; in short: as §1
[6] = system: Saccharomyces cerevisiae; test: Antifungal activity against Saccharomyces cerevisiae at 1 mM by almar blue dye reduction assay; in short: as §1
[7] = system: Bacillus cereus; test: Antibacterial activity against Bacillus cereus at 1 mM by almar blue dye reduction assay; in short: as §1
[8] = system: Bacillus anthracis; test: Antibacterial activity against Bacillus anthracis at 1mM by almar blue dye reduction assay
[9] = system: Candida albicans; test: Antifungal activity against Candida albicans at 1 mM by almar blue dye reduction assay; in short: as §1

Measured: Activity

COCCNCC#Cc1cn([C@H](C)C[C@@H]2CC[C@H]([C@@H](C)C(=O)N3CCN(CC4CCCO4)CC3)O2)nn1 (stereo partly drawn)
inactive: all assays above

CCCNC(=O)NCC#Cc1cn([C@H](C)CC2CCC([C@@H](C)C(=O)N3CCCC3)O2)nn1 (single isomer, unassigned)
inactive: all assays above

C[C@H](CC1CCC([C@@H](C)C(=O)N(C)Cc2ccccc2)O1)n1cc(C#CCOC(=O)OCc2ccccc2)nn1 (single isomer, unassigned)
inactive: all assays above

CCN(CC)C(=O)[C@H](C)[C@H]1CC[C@@H](C[C@@H](C)n2cc(C#Cc3ccc(-c4ccccc4)cc3)nn2)O1
inactive: all assays above

CC(C)NC(=O)[C@H](C)[C@H]1CC[C@@H](C[C@@H](C)n2cc(C#Cc3ccc(-c4ccccc4)cc3)nn2)O1
inactive: all assays above

CC(C)NC(=O)[C@H](C)[C@H]1CC[C@@H](C[C@@H](C)n2cc(C#CCN3CCN(c4ccccc4)CC3)nn2)O1
inactive: all assays above

CCN(CC)C(=O)[C@H](C)[C@H]1CC[C@@H](C[C@@H](C)n2cc(C#CCC(C)C)nn2)O1
inactive: all assays above

C[C@H](CC1CCC([C@@H](C)C(=O)N(C)Cc2ccccc2)O1)n1cc(C#CCNC(=O)OCc2ccccc2)nn1 (single isomer, unassigned)
inactive: all assays above

Cc1cccc(NC(=O)OCC#Cc2cn([C@H](C)CC3CCC([C@@H](C)C(=O)N(C)Cc4ccccc4)O3)nn2)c1 (single isomer, unassigned)
inactive: all assays above

C[C@H](C[C@@H]1CC[C@H]([C@@H](C)C(=O)N(C)Cc2ccccc2)O1)n1cc(C#Cc2ccccc2)nn1
inactive: all assays above

C[C@H](C[C@@H]1CC[C@H]([C@@H](C)C(=O)N(C)Cc2ccccc2)O1)n1cc(C#Cc2cccc3ccccc23)nn1
inactive: all assays above

C[C@H](C[C@@H]1CC[C@H]([C@@H](C)C(=O)N2CCN(CC3CCCO3)CC2)O1)n1cc(C#CCOc2ccccc2)nn1 (stereo partly drawn)
inactive: all assays above

C[C@H](CC1CCC([C@@H](C)C(=O)N2CCCC2)O1)n1cc(C#CCNC(=O)OCc2ccccc2)nn1 (single isomer, unassigned)
inactive: all assays above

C[C@H](C[C@@H]1CC[C@H]([C@@H](C)C(=O)N(C)Cc2ccccc2)O1)n1cc(C#Cc2ccc(-c3ccccc3)cc2)nn1
inactive: all assays above

Cc1cccc(NC(=O)NCC#Cc2cn([C@H](C)CC3CCC([C@@H](C)C(=O)N4CCN(CC5CCCO5)CC4)O3)nn2)c1 (single isomer, unassigned)
inactive: all assays above

C[C@H](CC1CCC([C@@H](C)C(=O)N2CCCC2)O1)n1cc(C#CCOC(=O)OCc2ccccc2)nn1 (single isomer, unassigned)
inactive: all assays above

Cc1cccc(NC(=O)NCC#Cc2cn([C@H](C)CC3CCC([C@@H](C)C(=O)NC(C)C)O3)nn2)c1 (single isomer, unassigned)
inactive: all assays above
